Compound activity deposited in PubChem BioAssay by several laboratories.
thrombin 1536: thrombin (human) inhibition | alpha-thrombin, Boc-VPR-AMC fluorogenic substrate cleavage | inhibition, % at 5 µM | 220,000 compounds, 0.26% hits | AID 1046;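 active means inhibition at or above 40%; inactive means inhibition below 40%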
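System – human alpha-thrombin · Medium – pH 7.5 Tris (50 mM) with NaCl 150 mM, Tween 20 0.05% · Compound – single-point dosing at 5 µM, 0.2% DMSO · Incubation – enzyme reaction carried out at room temperature · Technique – fluorescence of released AMC, ex 355 nm, em 460 nm · Read-out basis – % inhibition of thrombin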
FXIIa inh 1536: inhibitors of human coagulation factor XIIa; P00748; purified FXIIa, Boc-QGR-AMC fluorogenic substrate, 2 h; inhibition, % at 5 µM; 220,000 compounds, 0.3% hits; AID 800; in the data active means inhibition above about 40%
Furin inh: inhibitors of human furin. P09958. purified furin, fluorogenic substrate cleavage. inhibition, % at 20 µM or 30 µM. 220,000 compounds, 0.061% hits; in the data active means inhibition above about 25%
Target sequence (P09958 108-714 limits assumed): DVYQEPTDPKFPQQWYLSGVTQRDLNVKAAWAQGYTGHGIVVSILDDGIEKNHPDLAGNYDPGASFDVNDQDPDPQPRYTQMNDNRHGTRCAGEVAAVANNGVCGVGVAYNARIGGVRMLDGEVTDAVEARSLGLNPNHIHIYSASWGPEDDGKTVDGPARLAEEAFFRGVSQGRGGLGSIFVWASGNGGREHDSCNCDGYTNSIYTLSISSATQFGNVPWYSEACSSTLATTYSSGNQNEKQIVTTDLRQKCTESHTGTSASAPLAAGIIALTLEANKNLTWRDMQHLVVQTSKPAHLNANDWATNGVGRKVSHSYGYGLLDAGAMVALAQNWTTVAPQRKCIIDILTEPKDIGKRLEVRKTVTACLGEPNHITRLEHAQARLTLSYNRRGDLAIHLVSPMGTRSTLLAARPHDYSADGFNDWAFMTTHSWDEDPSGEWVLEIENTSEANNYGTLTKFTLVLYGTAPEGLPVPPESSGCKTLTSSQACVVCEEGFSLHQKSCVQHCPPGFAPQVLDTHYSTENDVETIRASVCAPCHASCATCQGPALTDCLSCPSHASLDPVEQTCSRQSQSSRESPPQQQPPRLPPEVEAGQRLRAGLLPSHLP
hK5 inh: kallikrein 5 (human) inhibition; Q9Y337; recombinant hK5, fluorogenic AMC substrate cleavage; inhibition, % at 5 µM; 210,000 compounds, 0.59% hits; AID 873;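 active means inhibition of 40% or more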
FXIa inh: factor XIa (human) inhibition. purified FXIa, Boc-Glu-Ala-Arg-AMC fluorogenic substrate. inhibition, % at 5 µM. 220,000 compounds, 0.14% hits. AID 798;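 active means inhibition of at least 40%; inactive means inhibition below 40%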;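 further: fluorescence of freed AMC excited at 355 nm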
Numbers stand for hits. Shown are actives, neighbours in structure and some others; about 1.1% of the full set was active somewhere.

Results for CCCC/C(O)=N\S(=O)(=O)c1ccc(N=NN(C)C)cc1 ?
thrombin 1536: inactive; FXIIa inh 1536: inactive; Furin inh: inactive; hK5 inh: 70; FXIa inh: inactive

How did O=C1c2cccnc2Oc2ccc(Cl)cc2N1Cc1ccc(F)cc1 do in these assays?
thrombin 1536: inactive; FXIIa inh 1536: inactive; Furin inh: inactive; hK5 inh: 44; FXIa inh: inactive

How did O=C(CNC(=O)Cc1ccccc1)NCC(=O)OCC(=O)c1ccc(F)cc1 do in these assays?
thrombin 1536: inactive; FXIIa inh 1536: inactive; Furin inh: inactive; hK5 inh: inactive; FXIa inh: inactive

Results for CC(=O)Nc1nnc(SCc2cccc(F)c2)s1 ?
thrombin 1536: inactive; FXIIa inh 1536: inactive; Furin inh: inactive; hK5 inh: inactive; FXIa inh: inactive

What do the screens show for `Cc1cc(C(=O)COC(=O)c2ccc[nH]c2=O)c(C)n1CCc1ccc(F)cc1`?
FXIIa inh 1536: inactive; Furin inh: inactive; hK5 inh: 43.5; FXIa inh: inactive

How did O=c1[nH]c(=O)n(Cc2ccco2)c2c1C(C(F)(F)F)(C(F)(F)F)N=C(c1ccc(F)cc1)N2 do in these assays?
thrombin 1536: inactive; FXIIa inh 1536: inactive; Furin inh: inactive; hK5 inh: inactive; FXIa inh: inactive

How did CN(Cc1ccccc1)c1nc2c(c(=O)[nH]c(=O)n2C)n1CCCSc1ncccn1 do in these assays?
thrombin 1536: inactive; FXIIa inh 1536: 51.6; Furin inh: inactive; hK5 inh: inactive; FXIa inh: 41.9

What do the screens show for `CC12C=CC3(O1)C(C(=O)N(c1cccnc1)C3C(=O)NC1CCCCC1)C2C(=O)Nc1ccccc1` (stereo not drawn)?
thrombin 1536: inactive; FXIIa inh 1536: inactive; Furin inh: inactive; hK5 inh: 72.4; FXIa inh: inactive

How did CCn1cc(C(=O)NCc2ccc3c(c2)OCO3)c(=O)c2cc(S(=O)(=O)N(C)C)ccc21 do in these assays?
thrombin 1536: 55.5; FXIIa inh 1536: inactive; Furin inh: inactive; hK5 inh: inactive; FXIa inh: inactive

How did Cc1nn(C)c2ncc(C(N)=O)c(Oc3ccc(Cl)cc3)c12 do in these assays?
thrombin 1536: inactive; FXIIa inh 1536: inactive; Furin inh: inactive; hK5 inh: inactive; FXIa inh: inactive

Results for Cc1cc(C)nc(NS(=O)(=O)c2ccc(NC(=O)CSc3nc(-c4ccccc4)c(C#N)c(=O)[nH]3)cc2)n1 ?
thrombin 1536: inactive; FXIIa inh 1536: inactive; Furin inh: inactive; hK5 inh: inactive; FXIa inh: inactive

How did Cc1ccc(NC(=O)Nc2ccc3c(c2)C(=O)OC3)cc1Cl do in these assays?
thrombin 1536: inactive; FXIIa inh 1536: inactive; Furin inh: inactive; hK5 inh: inactive; FXIa inh: inactive

How did CCOC(=O)C(CCCP(=O)(c1ccccc1)c1ccccc1)(NC(C)=O)C(=O)OCC do in these assays?
thrombin 1536: inactive; FXIIa inh 1536: inactive; Furin inh: inactive; hK5 inh: inactive; FXIa inh: inactive

What do the screens show for `COc1ccc(C)cc1NC(=O)COC(=O)C1CCN(C(=O)c2ccc(Cl)cc2)CC1`?
thrombin 1536: inactive; FXIIa inh 1536: inactive; Furin inh: inactive; hK5 inh: inactive; FXIa inh: 49

Results for COc1ccccc1CN1CCNC(=O)C1CC(=O)N(C)Cc1cnccn1 (stereo not drawn) ?
thrombin 1536: inactive; FXIIa inh 1536: 49.3; Furin inh: inactive; hK5 inh: 41.8; FXIa inh: inactive

How did O=C1c2cccc3cccc(c23)C(=O)N1OS(=O)(=O)c1ccccc1 do in these assays?
thrombin 1536: inactive; FXIIa inh 1536: inactive; Furin inh: inactive; hK5 inh: inactive; FXIa inh: inactive

Results for Cc1[nH]c2ccccc2c1C(=O)COC(=O)Cn1c(C)nc2ccccc21 ?
thrombin 1536: inactive; FXIIa inh 1536: inactive; Furin inh: inactive; hK5 inh: 51.7; FXIa inh: inactive

What do the screens show for `O=C1c2ccccc2C(=O)N1OS(=O)(=O)c1ccccc1`?
thrombin 1536: inactive; FXIIa inh 1536: 76.5; Furin inh: inactive; hK5 inh: inactive; FXIa inh: 42.7

Results for Cc1ccc(NC(=O)c2ccc(OC(=O)COc3cccc(Cl)c3)cc2)cc1 ?
thrombin 1536: 77.1; FXIIa inh 1536: inactive; Furin inh: inactive; hK5 inh: inactive; FXIa inh: inactive

How did COCC(=O)n1nc(-c2ccccc2)nc1NCc1ccccc1 do in these assays?
thrombin 1536: 90.5; FXIIa inh 1536: inactive; Furin inh: inactive; hK5 inh: inactive; FXIa inh: inactive

How did COc1ccc2oc(=O)c(C(=O)C[n+]3cccc(C)c3)cc2c1 do in these assays?
thrombin 1536: inactive; FXIIa inh 1536: inactive; Furin inh: inactive; hK5 inh: inactive; FXIa inh: inactive

What do the screens show for `O=C(Cn1nnc(-c2ccccc2)n1)OCc1ccccc1`?
thrombin 1536: inactive; FXIIa inh 1536: inactive; Furin inh: inactive; hK5 inh: inactive; FXIa inh: inactive

How did O=C(Cn1c(-c2cscn2)nc2ccccc21)Nc1ccccc1F do in these assays?
thrombin 1536: inactive; FXIIa inh 1536: inactive; Furin inh: inactive; hK5 inh: 42.3; FXIa inh: inactive

How did CC(C(=O)O)n1cc(Cl)cn1 (stereo not drawn) do in these assays?
thrombin 1536: inactive; FXIIa inh 1536: inactive; Furin inh: inactive; hK5 inh: 51; FXIa inh: inactive

Results for Cc1ccccc1Nc1nc(-c2sc(NC(=O)c3ccco3)nc2C)cs1 ?
thrombin 1536: inactive; FXIIa inh 1536: inactive; Furin inh: inactive; hK5 inh: inactive; FXIa inh: inactive

Results for Cc1cc(NC(=O)CCN2C(=O)C3C4C=CC(C4)C3C2=O)ccc1Br (stereo not drawn) ?
thrombin 1536: inactive; FXIIa inh 1536: inactive; Furin inh: inactive; hK5 inh: inactive; FXIa inh: inactive

Results for Cc1c(C(=O)NCCc2ccccc2)oc2ccc(S(=O)(=O)N3CCC4(CC3)OCCO4)cc12 ?
thrombin 1536: inactive; FXIIa inh 1536: inactive; Furin inh: inactive; hK5 inh: inactive; FXIa inh: inactive

How did COc1ccc(S(=O)(=O)Nc2cc(C(C)C)c(O)cc2C)cc1 do in these assays?
thrombin 1536: inactive; FXIIa inh 1536: inactive; Furin inh: 29.9; hK5 inh: inactive; FXIa inh: inactive

Results for CC(C)(C)NC(=O)NC(=O)CSc1n[nH]c(-c2ccccc2Br)n1 ?
thrombin 1536: inactive; FXIIa inh 1536: inactive; Furin inh: inactive; hK5 inh: inactive; FXIa inh: inactive

Results for O=C(Nc1nc(-c2ccc(Cl)s2)cs1)c1cccs1 ?
thrombin 1536: inactive; FXIIa inh 1536: 73.3; Furin inh: inactive; hK5 inh: inactive; FXIa inh: 91.0

What do the screens show for `CC1Cc2ccccc2N1S(=O)(=O)c1cccc(C(=O)NCCCn2ccnc2)c1` (stereo not drawn)?
thrombin 1536: inactive; FXIIa inh 1536: inactive; Furin inh: inactive; FXIa inh: inactive

Results for COc1cccc(CN2CCNC(=O)C2CC(=O)N(C)Cc2cnccn2)c1OC (stereo not drawn) ?
thrombin 1536: inactive; FXIIa inh 1536: inactive; Furin inh: inactive; hK5 inh: inactive; FXIa inh: inactive

How did O=C(COC(=O)C1CCN(C(=O)c2ccc(Cl)cc2)CC1)NC1CCS(=O)(=O)C1 (stereo not drawn) do in these assays?
thrombin 1536: inactive; FXIIa inh 1536: inactive; Furin inh: inactive; hK5 inh: inactive; FXIa inh: inactive
